{
  "source": "ChEMBL document CHEMBL4138058",
  "about": "“Design and synthesis of novel selective estrogen receptor degradation inducers based on the diphenylheptane skeleton” (Medchemcomm, 2017)",
  "format_in_all_cases": "cell-based",
  "key": {"[1]": {"molecular_target": "T1, Androgen receptor (Homo sapiens) (UniProt P10275)", "T1 sequence (whole entry)": "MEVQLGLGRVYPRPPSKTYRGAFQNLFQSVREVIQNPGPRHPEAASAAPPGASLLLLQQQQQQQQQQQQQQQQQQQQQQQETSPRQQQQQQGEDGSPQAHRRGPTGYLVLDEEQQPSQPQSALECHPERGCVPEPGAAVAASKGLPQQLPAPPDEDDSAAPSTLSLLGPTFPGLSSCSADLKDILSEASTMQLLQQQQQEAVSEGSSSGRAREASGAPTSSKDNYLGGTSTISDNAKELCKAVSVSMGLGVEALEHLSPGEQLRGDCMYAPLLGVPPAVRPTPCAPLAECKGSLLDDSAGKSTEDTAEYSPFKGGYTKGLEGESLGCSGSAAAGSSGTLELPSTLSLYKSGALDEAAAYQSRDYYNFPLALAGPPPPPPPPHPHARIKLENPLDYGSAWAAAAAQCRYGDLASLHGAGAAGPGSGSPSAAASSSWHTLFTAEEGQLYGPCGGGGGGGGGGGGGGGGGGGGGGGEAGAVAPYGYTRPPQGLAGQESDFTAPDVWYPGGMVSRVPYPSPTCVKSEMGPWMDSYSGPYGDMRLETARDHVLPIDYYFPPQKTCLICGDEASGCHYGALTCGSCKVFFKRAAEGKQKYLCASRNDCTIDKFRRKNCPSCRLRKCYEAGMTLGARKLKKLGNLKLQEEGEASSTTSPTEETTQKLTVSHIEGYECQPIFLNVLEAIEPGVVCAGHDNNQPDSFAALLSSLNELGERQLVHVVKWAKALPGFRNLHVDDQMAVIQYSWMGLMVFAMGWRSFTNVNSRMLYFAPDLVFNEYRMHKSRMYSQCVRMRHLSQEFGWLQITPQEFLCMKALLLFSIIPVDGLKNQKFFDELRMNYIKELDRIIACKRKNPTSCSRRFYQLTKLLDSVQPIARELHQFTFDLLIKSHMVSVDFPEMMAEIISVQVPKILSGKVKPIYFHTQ", "assay": "Downregulation of androgen receptor expression in human MCF7 cells at 10 uM after 6 hrs in presence of proteasome inhibitor MG132 by Western blot method relative to lamin B", "summary_of_the_method": "(§1)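 MCF-7 cells kept in DMEM with 10% FBS, kanamycin and 10 μg/mL insulin, then exposed to compounds for 6 h. Lysates made in SDS buffer (0.1 M Tris-HCl pH 8.0, 10% glycerol, 1% SDS), boiled, BCA-normalized and run on SDS-PAGE. Blots probed with anti-ERα, AR, AhR or VDR and β-actin or lamin B. Chemiluminescence quantified as target/loading-protein ratio; means ± S.E., n=3.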"}, "[2]": {"molecular_target": "T2, Estrogen receptor (Homo sapiens) (UniProt P03372)", "T2 sequence (whole entry)": "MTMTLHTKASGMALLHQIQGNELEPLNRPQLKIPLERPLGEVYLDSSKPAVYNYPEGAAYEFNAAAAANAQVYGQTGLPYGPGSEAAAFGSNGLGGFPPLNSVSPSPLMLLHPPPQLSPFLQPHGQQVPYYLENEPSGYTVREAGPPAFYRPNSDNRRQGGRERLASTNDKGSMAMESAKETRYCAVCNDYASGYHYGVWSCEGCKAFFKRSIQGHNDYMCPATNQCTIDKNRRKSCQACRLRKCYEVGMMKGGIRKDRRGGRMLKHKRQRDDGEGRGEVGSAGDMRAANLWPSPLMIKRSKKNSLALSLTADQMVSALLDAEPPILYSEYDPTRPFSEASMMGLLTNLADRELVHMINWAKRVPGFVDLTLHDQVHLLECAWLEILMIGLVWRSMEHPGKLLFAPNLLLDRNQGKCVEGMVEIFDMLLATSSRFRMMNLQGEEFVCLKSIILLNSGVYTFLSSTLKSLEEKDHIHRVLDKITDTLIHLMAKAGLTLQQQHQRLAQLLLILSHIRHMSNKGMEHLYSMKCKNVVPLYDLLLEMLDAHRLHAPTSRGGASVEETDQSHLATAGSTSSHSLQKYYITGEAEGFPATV", "assay": "Downregulation of ERalpha expression in human MCF7 cells at 3 uM after 6 hrs by Western blot method relative to beta-actin", "summary_of_the_method": "as §1"}, "[3]": {"molecular_target": "T3, Vitamin D3 receptor (Homo sapiens) (UniProt P11473)", "T3 sequence (whole entry)": "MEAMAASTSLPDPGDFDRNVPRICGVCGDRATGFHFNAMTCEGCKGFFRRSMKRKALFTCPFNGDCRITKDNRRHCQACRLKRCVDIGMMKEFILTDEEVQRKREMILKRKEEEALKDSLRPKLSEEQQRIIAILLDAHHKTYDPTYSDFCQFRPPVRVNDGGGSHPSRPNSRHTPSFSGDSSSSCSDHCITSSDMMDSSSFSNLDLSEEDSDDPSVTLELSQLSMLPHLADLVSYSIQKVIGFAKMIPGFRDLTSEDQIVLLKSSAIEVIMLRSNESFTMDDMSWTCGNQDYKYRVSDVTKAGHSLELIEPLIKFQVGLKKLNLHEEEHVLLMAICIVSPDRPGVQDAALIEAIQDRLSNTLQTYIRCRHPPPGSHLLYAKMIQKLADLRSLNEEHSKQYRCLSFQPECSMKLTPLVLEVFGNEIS", "assay": "Downregulation of VDR expression in human MCF7 cells at 10 uM after 6 hrs in presence of proteasome inhibitor MG132 by Western blot method relative to lamin B", "summary_of_the_method": "as §1"}, "[4]": {"molecular_target": "T3, Vitamin D3 receptor (Homo sapiens)", "assay": "Downregulation of VDR expression in human MCF7 cells at 10 uM after 6 hrs by Western blot method relative to lamin B", "summary_of_the_method": "as §1"}, "[5]": {"molecular_target": "T1, Androgen receptor (Homo sapiens)", "assay": "Downregulation of androgen receptor expression in human MCF7 cells at 1 uM after 6 hrs in presence of proteasome inhibitor MG132 by Western blot method relative to lamin B", "summary_of_the_method": "as §1"}, "[6]": {"molecular_target": "T3, Vitamin D3 receptor (Homo sapiens)", "assay": "Downregulation of VDR expression in human MCF7 cells at 3 uM after 6 hrs by Western blot method relative to lamin B", "summary_of_the_method": "as §1"}},
  "data": [
    {"smiles": "CCCCCCCCCCNCCOc1ccc(C(CCC)(CCC)c2ccc(O)c(C)c2)cc1C", "values": [
      {"measurement": "Activity", "setting": "[1]", "value": 77, "unit": "%"},
      {"measurement": "Activity", "setting": "[2]", "value": 57, "unit": "%"},
      {"measurement": "Activity", "setting": "[3]", "value": 86, "unit": "%"},
      {"measurement": "Activity", "setting": "[4]", "value": 80, "unit": "%"},
      {"measurement": "Activity", "setting": "[5]", "value": 96, "unit": "%"},
      {"measurement": "Activity", "setting": "[6]", "value": 99, "unit": "%"}
    ]}
  ]
}
